# Screening data deposited in PubChem BioAssay by several laboratories.
# This is a sample that favours compounds with a hit; in the whole collection about 4.1% have one here.
# Cl transport mod – KCC2 cotransporter modulators, thallium flux, primary screen, cell-based, HEK293 KCC2, FluoZin-2 fluorescence, MLSMR. Solute carrier family 12 member 5 (Homo sapiens), Q9H2X9. B-score of Tl+ flux slope (higher = more flux/activation; lower = inhibition) at 10 µM. KCC2 cells, thallium flux FluoZin-2 fluorescence. 190,000 tested, 2.2% active. AID 1456, 2008;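 active = thallium flux slope and its plate-corrected score both differing from the plate sample mean at a set confidence after two filtering rounds, in either direction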;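 also: slope of fluorescence scaled to starting intensity during 10 to 20 s after thallium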
# KCNK3 block – human KCNK3 channel inhibitors, primary screen, CHO cells, FluxOR thallium flux, B-score; AID 602410, 2012; FluxOR fluorescence; stronger effect = lower value; B-score at 10 µM; 340,000 tested, 0.84% active;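 active = B-score under library mean minus 4 SD, starting fluorescence ratio at most library mean plus 5 SD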;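 also: more negative B-score means stronger inhibition of thallium flux through KCNK3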
# hERG protect – hERG rescue from dofetilide block, primary screen, cell-based, CHO-hERG, FluxOR thallium flux, dofetilide IC70. Voltage-gated inwardly rectifying potassium channel KCNH2 (Homo sapiens), Q12809. dofetilide IC70 present. activation (rescue from dofetilide block), less the hit threshold, % at 10 µM. 310,000 tested, 0.51% active. AID 1511, 2009;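 active = activation above the mean of controls blocked by dofetilide plus 5 SD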;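 also: thallium influx through hERG after potassium depolarization seen as dye fluorescence rise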
# KCNK9 block – KCNK9 potassium channel inhibitors, primary screen, HEK293 cells, thallium flux. FluxOR thallium flux fluorescence; stronger effect = lower value. 310,000 tested, 1.2% active. B-score at 10 µM. AID 488922, 2010. Potassium channel subfamily K member 9 (Homo sapiens), Q9NPC2;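 active = ratio B-score over 3 SD below the library mean, with starting fluorescence within 5 SD of its mean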;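 also: negative B-score means less thallium flux so channel inhibition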
# KCNQ1 block – inhibitors of human KCNQ1 channel, primary screen, cell-based, thallium flux, high-throughput. 310,000 tested, 1.3% active. AID 2642, 2010. Potassium voltage-gated channel subfamily KQT member 1 (Homo sapiens), P51787. CHO-K1 KCNQ1, FluxOR thallium flux fluorescence; stronger effect = higher value. B-score at 10 µM;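 active = compounds whose thallium flux B-score, printed positive for inhibition, exceeds three library SD while starting fluorescence stays within three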;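 also: channel opened by potassium depolarization with thallium stimulus after 20 min compound exposure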
# KCNQ1 pot – potentiators or activators of KCNQ1 channel, primary screen, cell-based, thallium flux, high-throughput. Potassium voltage-gated channel subfamily KQT member 1 (Homo sapiens), P51787. CHO-K1 KCNQ1, thallium flux FluxOR fluorescence; stronger effect = higher value. B-score at 10 µM. 310,000 tested, 0.35% active. AID 2648, 2010;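 active = fluorescence ratio B-score, a plate-corrected score, at least three library SD, with initial intensity B-score within 5 SD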
#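 Assay system: stable KCNQ1 CHO-K1 line; medium: assay buffer, equal DMSO in all wells; timing: 90 min dye loading and 20 min compound exposure, both at room temperature; technique: kinetic FluxOR thallium fluorescence, 10-s 1-Hz baseline, 110-s post-stimulus read; read-out basis: B score of baseline-normalized fluorescence ratio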
# KCNK9 inh conf – KCNK9 potassium channel inhibitors, confirmation, HEK293 cells, thallium flux, duplicate. shares compounds with KCNK9 block. 4,900 tested, 43% active. inhibition, % at 10 µM. AID 492992, 2010. FluxOR thallium flux fluorescence;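 active = thallium signal inhibited by more than 5 SD of the compound-free buffer control wells, on both duplicate plates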
# Kir21 sel – mouse Kir2.1 channel inhibition, confirmation, selectivity assay for KCNK9 modulator project, cell-based, HEK293, thallium flux; Kir2.1 cells, FluxOR thallium flux fluorescence; shares compounds with KCNK9 block; 4,900 tested, 4% active; inhibition, % at 10 µM;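 active = thallium signal drop more than 5 SD beyond the mean of the no-compound control wells, seen in both duplicate plates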;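 also: signal is fluorescence rise after thallium addition divided by baseline fluorescence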
# HEK293 Tl ctr – thallium flux in non-induced HEK293 cells, confirmation, counter-screen for KCNK9 inhibitor project, cell-based, second counter screen, non-induced KCNK9-HEK293; shares compounds with KCNK9 block; FluxOR thallium flux; inhibition, % at 10 µM; 4,900 tested, 40% active;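 active = thallium signal drop beyond 5 SD of the untreated control mean, on both duplicate plates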
# Hits are given with their value; - = inactive; . = not tested or not shown.
SMILES,Cl transport mod,KCNK3 block,hERG protect,KCNK9 block,KCNQ1 block,KCNQ1 pot,KCNK9 inh conf,Kir21 sel,HEK293 Tl ctr
NC(=O)CC(NC(=O)c1ccc(Br)cc1)c1ccc(N2CCC(Cc3ccccc3)CC2)c([N+](=O)[O-])c1 (stereo not drawn),.,-,-,-9.5,-,-,55%,-,32%
O=C(CN1C(=O)NC(Cc2c[nH]c3ccccc23)C1=O)NC1CCCCC1 (stereo not drawn),.,-,.,.,.,.,.,.,.
CS(=O)(=O)N(CC(=O)Nc1ccc2c(c1)OCO2)Cc1ccccc1,-,-,-,-,-,-,.,.,.
COc1cc(NC(=O)CN(C)Cc2cccc(F)c2)c(C)cc1[N+](=O)[O-],-,-,-,-,-,-,.,.,.
COc1ccccc1N1CCN(C(c2ccc(N(C)C)cc2)c2nnnn2CCc2ccccc2)CC1 (stereo not drawn),-,-,-,-,-,-,.,.,.
Cc1cc(/C=C2/C(=N)N3C(=NC2=O)SN=C3S(C)(=O)=O)c(C)n1-c1ccccc1F,-,-,-,-,-,-,.,.,.
CCn1nc(C)c(CN2CCCC(C(=O)c3cccc(OC(C)C)c3)C2)c1C (stereo not drawn),-,-,-,-,-,-,.,.,.
CN1C(c2ccc(F)cc2)=CS/C1=C(/C#N)c1nnc(N2CCOCC2)n1-c1ccccc1,-,-,-,-,-,-,.,.,.
O=C(Nc1cccnc1Cl)c1ccc(Cl)cc1,.,-,-,-,-,-,.,.,.
Cc1ncsc1C(=O)N1N=C2/C(=C/c3ccc(N4CCOCC4)cc3)CCCC2C1c1ccc(N2CCOCC2)cc1 (stereo not drawn),-,-,-,-,-,-,.,.,.
OCCNc1nc(NCCC2=CCCCC2)nc(N2CCOCC2)n1,-,-,-,-,-,-,.,.,.
COc1ccc(NC(=O)c2cc(S(=O)(=O)N3CCOCC3)cs2)cc1,-,-,-,-,-,-,.,.,.
COc1ccc(/C=N/NC(=O)CC2N=C(Cc3ccccc3)NNC2=O)cc1OC (stereo not drawn),-,-,-,-,-,-,.,.,.
Cc1cccc(-n2c(SCC(N)=O)nc3c(c2=O)C2(CCCC2)Cc2ccccc2-3)c1,-,-,-,-9,-,-,53%,-,35%
NC(=O)c1ccc(-c2ccccc2F)cc1,-,-,-,-,-,-,.,.,.
COc1ccccc1OCC(=O)Nc1ccc(N2CCOCC2)cc1N1CCOCC1,.,-,.,.,.,.,.,.,.
Cc1cccc(C(=O)NCCC(=O)N2CCc3ccccc3C2)c1,.,-,.,.,.,.,.,.,.
CCN1CCN(CC(=O)c2c[nH]c3ccccc23)CC1,-,-,-,-,-,-,.,.,.
COc1ccccc1NC(=O)C(=O)NCC(c1ccco1)N1CCc2ccccc2C1 (stereo not drawn),.,-,-,-,-,-,-,-,-
COc1ccc(-c2c(C)oc3c(CN4CCCC(C)C4)c(O)ccc3c2=O)cc1OC (stereo not drawn),.,-,-,-,-,-,.,.,.
Cc1cc(-c2nnc(SCC(=O)Nc3ccccc3)n2C)no1,-,-,-,-,-,-,.,.,.
O=C(NCCc1cccc(Cl)c1)c1cc([N+](=O)[O-])ccc1Cl,-,-,-,-,-,-,.,.,.
Cc1cc(Br)ccc1NC(=O)c1ccco1,.,-,-,-,-,-,.,.,.
CCN(C(=O)c1ccc2c(Cl)c3c(nc2c1)CCC3)c1ccc(C)c(C)c1,-,-,-,-,-,-,-,-,-
COc1ccc(/C=N\NC(=O)c2cc(O)c(O)c(O)c2)cc1CN1CCN(c2ccc(F)cc2)CC1,-,-,-,-,-,-,-,-,-
SMILES,Cl transport mod,KCNK3 block,hERG protect,KCNK9 block,KCNQ1 block,KCNQ1 pot,KCNK9 inh conf,Kir21 sel,HEK293 Tl ctr
O=C(CN1C(=O)CC(c2ccccc2)=Nc2ccccc21)NCc1ccccc1,-,-,-,-,-,-,.,.,.
CCOC(=O)C1(CCOc2ccccc2)CCN(Cc2ccncc2)CC1,-,-,-,-,-,-,.,.,.
CCN1CCN(C(=S)Nc2sc(C)c(-c3ccccc3)c2C(=O)OC)CC1,.,-,-,-,6,-,-,-,-
Cc1cc(Cl)ccc1OCCCC(=O)N1CCCc2ccccc21,-,-,-,-,-,-,-,67%,-
O=C(c1ccc(Br)s1)N1CCN(c2ccccn2)CC1,.,-,-,-,-,-,.,.,.
COc1ccc(C)cc1NC(=O)CN(Cc1nnc(-c2ccc(Cl)cc2)o1)C1CCCC1,-,-,-,-12.4,-,-,36.0%,-,32.5%
CCCCCn1c2c(c(=N)c3ccccc31)CCC2,-,-,-,-,-,-,.,.,.
CC1CN(S(=O)(=O)c2cccc(C(=O)OCc3cc(=O)oc4cc(O)ccc34)c2)CC(C)O1 (stereo not drawn),.,-,-,-,-,-,.,.,.
CCOC(=O)COc1nc(-c2ccccc2)cc(-c2ccco2)c1C#N,-,-,-,-8.2,-,-,49%,-,34%
CC1Cc2ccccc2N1C(=O)CNc1cccc(S(=O)(=O)N2CCCC2)c1 (stereo not drawn),-,-,-,-,-,-,-,-,-
N#C/C(=C\c1c(Cl)cccc1Cl)c1nc2ccccc2o1,-,-,-,-,-,-,-,-,-
Cc1ccc(C)c2[nH]c(=O)c(CN(Cc3ccco3)C(=O)Nc3ccccc3)cc12,-,-,-,-13,-,-,62%,-,-
O=C(COc1ccc2ccccc2c1Br)Nc1ccncc1,.,-,-,-,-,-,.,.,.
COc1ccc(OC)c(-n2c(SCC(=O)Nc3cccc(S(N)(=O)=O)c3)nc3ccccc3c2=O)c1,-,-,-,-13,-,-,56%,-,34%
Cc1ccc2oc(C(=O)N(C)Cc3ccc(C)o3)c(C)c2c1,.,-,-,-,-,-,-,-,25%
COc1cc(NS(=O)(=O)c2ccc(NC(=S)NC(=O)c3sc4ccccc4c3Cl)cc2)nc(OC)n1,-,-,-,-,-,-,-,-,-
